Hsp70 activator = transcriptional activators of Hsp70 | activation, % at 10 µM | AID 1203 | HeLa Hsp70 promoter luciferase reporter, luminescence; scaled: vehicle 0, proteasome-inhibitor control 100% | 200,000 tested, 0.04% active;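 active = activation above the mean across all tested compounds plus 3 SD, cutoff set per campaign, cut at about 5.5% in these data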;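 also: 100% = MG132 at 30 µM as the positive control and 0% = DMSO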
Rad51 HR inh = Rad51 (human) homologous recombination inhibition. Q06609. hRad51 DNA strand exchange, fluorescence dequenching. inhibition, % at 10 µM. 200,000 tested, 0.085% active. AID 1385;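 active = inhibition above 40% at the single screening dose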;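 also: 0% = DMSO control wells and 100% = blanks with heterologous ssDNA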
Target sequence (Q06609 whole entry, looked up): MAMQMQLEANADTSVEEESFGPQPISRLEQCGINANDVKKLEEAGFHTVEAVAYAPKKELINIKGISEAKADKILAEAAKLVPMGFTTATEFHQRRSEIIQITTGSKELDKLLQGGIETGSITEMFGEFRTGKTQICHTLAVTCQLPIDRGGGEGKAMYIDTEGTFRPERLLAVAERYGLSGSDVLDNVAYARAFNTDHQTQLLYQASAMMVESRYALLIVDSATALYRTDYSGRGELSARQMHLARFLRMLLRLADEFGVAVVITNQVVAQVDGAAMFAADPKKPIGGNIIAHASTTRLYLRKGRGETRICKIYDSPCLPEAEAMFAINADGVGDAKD
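Read-out basis: percent inhibition relative to plate controls and blanks / Assay system: human Rad51 nucleoprotein filaments preassembled on unlabelled ssDNA / Timing: filaments 15 min 37 °C, then compound 30 min / Control set: per-plate controls and blanks / Technique: fluorescence dequenching at 485/520 nm / Compound: 10 µM final, single point / Also added: Fluorescein- and BHQ1-tagged 47-mer duplex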
Mdm2 ligase inh = Mdm2 E3 ligase (human) inhibition; Q00987; cell-based MDM2 ubiquitination luciferase reporter, 2 h; 0 = plate control, 100 = twice control, blank-subtracted; signal enhancement, % at 5 µM; 210,000 tested, 0.11% active; AID 1230;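 active = signal enhancement of 30% or more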;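 also: luminescence tracks abundance of the self-degrading MDM2-luciferase fusion protein; higher signal means inhibition of MDM2 E3 ligase activity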
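Assay system: stable mammalian line carrying autodegrading MDM2–luciferase fusion reporter; amount: 2000 cells seeded into each well; buffer or medium: DMEM; benchmarks: plate control and blank wells; signal: luciferase luminescence; timing: 2 h compound exposure at 37 °C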
HSV augment = HSV replication enhancement. HSV replication augmentation in cells, fold increase. maximum fold increase. 220,000 tested, 0.005% active; in the data active = maximum fold increase above about 1.5; tested in PC3 cells
HSF1 inh = HSF1 inhibition; NIH3T3-HGL HSE-luciferase, MG132-induced, luminescence 8 h; stronger effect = lower value; activity change, negative = inhibition, % at 7.5 µM (by protocol); 300,000 tested, 0.77% active; AID 2098;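 active = more than half of replicate wells show activity change below -50%, luminescence cut by over half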;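 also: luciferase reports HSF-1 transcriptional activity via heat shock element; 0% = median of DMSO wells and -100% = zero luminescence signal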
HSF-1 act = increases HSF-1 driven luciferase reporter signal; NIH3T3-HGL HSF-1 luciferase reporter, MG132, 8 h; 100% = twice DMSO control signal; activation, % at 9 µM; 300,000 tested, 1.7% active;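 active = mean replicate activation of at least 50% with a set share of replicates each reaching 50%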;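 also: 0% = median of the neutral control wells and 100% = twice that signal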
* = called active by the depositor; i = inactive; . = no result shown. In the library only some 2.6% were active in any assay of this set; here they are far more common.

SMILES	Hsp70 activator	Rad51 HR inh	Mdm2 ligase inh	HSV augment	HSF1 inh	HSF-1 act
COc1ccc(-c2nsc3c(N4CCCCC4)ncnc23)cc1	0	-2	-31	i	-80*	-83
Cc1cc(Br)ccc1OCC(=O)N1CCCCCC1	0	0	-19	i	7	16
CN1CCN(C(=O)c2cc(=O)c3cc(Cl)cc(Cl)c3o2)CC1	.	.	.	.	0	2
CCOc1cc(N2CCOCC2)c(OCC)cc1NC(=O)CCC1CCCC1	0	-1	2	i	4	14
N=c1c(S(=O)(=O)c2ccc(Br)cc2)cc2c(=O)n3ccccc3nc2n1Cc1ccco1	.	.	.	.	-1	8
Cn1c(-c2sc3cc(C(F)(F)F)cnc3c2-c2cccnc2)n[nH]c1=S	2	12	-1	i	-85*	-88
Fc1ccc(Cn2ccc(-c3cnc(-c4ccccc4)s3)n2)cc1	0	10	-16	i	39	62*
O=C(Nc1cccn(Cc2c(Cl)cccc2Cl)c1=O)c1ccccc1Cl	0	2	-8	i	39	89*
Cc1ccc(NC(=O)COc2coc(CN3CCc4ccccc4C3)cc2=O)c(C)c1	.	.	.	.	3	1
CCCCn1cnc2c(oc3nc4c(cc32)CCCC4)c1=O	.	9	-31	i	12	53*
Clc1ccc(-c2nnc(SCc3ccon3)o2)c(Cl)c1	0	-2	-28	.	20	58*
Cn1c(CSc2nc3ccccc3s2)nc2ccccc21	0	7	-6	i	60	76*
CC(=O)Nc1ccc(Nc2nc(-c3cc4ccccc4oc3=O)cs2)cc1	.	.	.	.	17	-3
CCOc1cc(C(c2c(C)[nH][nH]c2=O)c2c(C)[nH][nH]c2=O)ccc1OCc1ccc([N+](=O)[O-])cc1	0	-3	-18	i	95	129*
CC(OC(=O)CN1C(=O)NC2(CCCC2)C1=O)C(=O)c1ccccc1 (configuration not stated)	.	.	.	.	-70*	-76
C=CCn1c(=O)c2ccccc2n2c(SCC(=O)Nc3sc(C)c(CC)c3C(=O)OCC)nnc12	0	.	-5	i	20	54*
C=C1C(=O)C2=CC1CCC(=O)C1(C)CCC(OC(C)=O)C(C)(C)C1CC2O (configuration not stated)	.	.	.	.	89*	89*
CN(CCC1CCCCO1)C(=O)CCc1nnc(C2CCCCC2)o1 (configuration not stated)	0	1	11	i	14	25
Cc1c(CC(=O)O)c(=O)oc2cc3occ(-c4ccc(F)cc4)c3cc12	.	.	.	.	-3	5
Cc1cc(C)c(C)c(C(=O)CSc2nnc(-c3ccc4[nH]c(C)c(C)c4c3)o2)c1C	0	-8	-7	i	-13	-17
NC(=O)COC(=O)c1ccccc1Nc1ccc(SC(F)F)cc1	0	-1	0	i	4	9
Cc1ccc(C(=O)/C=C/c2ccccc2[N+](=O)[O-])cc1	0	4	-7	i	91	135*
Cc1ccc(C)n1NC(=O)c1ccccc1O	0	-11	-10	i	-85*	-88
O=C(COc1ccccc1-c1ccccc1)NN=C1CCCC1	0	.	4	i	.	.
Cc1cc(C)c(NC(=S)NC(NC(=O)c2ccccc2)C(Cl)(Cl)Cl)c(C)c1 (configuration not stated)	0	4	-3	i	3	12
SMILES	Hsp70 activator	Rad51 HR inh	Mdm2 ligase inh	HSV augment	HSF1 inh	HSF-1 act
COc1ccccc1-n1ccnc(SCC(=O)NCc2ccccc2)c1=O	.	.	.	.	-55*	-66
O=C(c1ccc2c(=O)n(Cc3ccc(Cl)cc3)c(=S)[nH]c2c1)N1CCOCC1	.	.	.	.	-21	-12
O=C(O)c1cc(S(=O)(=O)N(Cc2ccccc2)c2ccccc2Cl)ccc1Cl	.	.	.	.	-52*	-57
Cc1cc(/C=c2/sc3nc4ccccc4n3c2=O)c(C)n1-c1ccccn1	-1	-11	-74	i	-91*	-92
C/C(=N\N=c1/sc2ccccc2n1C)c1ccc(N2CCOCC2)cc1	1	-1	-12	i	25	66*
COC(=O)C1=C(C)N(Cc2ccc(OC)cc2)C(=O)C1	0	1	-23	i	2	-1
O=C(N/N=C/c1ccc(-c2cccc([N+](=O)[O-])c2)o1)c1ccccc1O	0	-6	-14	i	25	58*
Cc1nc(SCC(=O)Nc2nc3ccccc3s2)c(C#N)c(C)c1C	-1	-1	-80	i	-92*	-94
O=C(c1ccccc1)c1ccc(-n2ccnc2)c([N+](=O)[O-])c1	.	.	.	.	6	22
COc1cccc(OC)c1C(=O)Nc1ccccc1C(=O)N1CCCCCC1	.	.	.	.	-1	-5
CCC(=O)N1CCN(c2ccccc2NC(=O)c2ccc([N+](=O)[O-])o2)CC1	.	.	.	.	25	22
Cc1cc(/C=C2/C(=O)NN(c3ccccc3)C2=O)c(C)n1-c1cccc(O)c1	0	-9	-51	i	-63*	-69
CCOC(=O)c1c(-c2ccc(C)o2)csc1NC(=S)NC(=O)c1cccs1	0	2	3	i	2	6
CC(CN1CCOCC1)OC(=O)c1ccccc1 (configuration not stated)	.	15	-15	i	-6	-12
Cc1csc(SCc2nnc(-c3ccc(Cl)cc3)o2)n1	0	2	-18	i	27	59*
CC(=O)c1cccc(NC(=S)NC(=O)C(C)C)c1	0	-4	-7	i	2	0
Cc1ccc(CN=C2Nc3ccccc3CS2)cc1	0	1	-14	i	34	61*
Cc1cc(C(=O)COC(=O)CNC(=O)c2ccccc2)c(C)n1CC1CCCO1 (configuration not stated)	0	.	-43	i	-50*	-60
CCN1/C(=C/c2ccc3cc(C)ccc3[n+]2CC)Sc2ccccc21	1	-215	-60	.	-20	-20
COc1ccc(Cc2nc(C(=O)Nc3ccccc3)cs2)cc1	0	.	-12	.	27	59*
CCC(C)(C)NC(=O)c1ccc(Sc2nncn2C)c([N+](=O)[O-])c1	0	-2	-18	i	-13	-7
CC1=NN(C(=O)c2ccccc2)C(O)(c2ccc(Br)cc2)C1 (configuration not stated)	.	8	-16	i	43	83*
Cc1cccc(NNC(=O)C2CCC2)c1	.	10	-9	i	-1	2
